Measurements gathered from unrelated publications.
Each line is one published result; the experiments were not run side by side.
Target: MAP/microtubule affinity-regulating kinase 3 (MARK3, Homo sapiens, UniProt P27448)

Structure (SMILES) | effect on | mode | method | concentration | endpoint | value
CCCCC(=O)Nc1ccc(-c2ccc3ncn(CCC)c(=O)c3c2)cn1 | binding |  | competition with immobilised ligand | 0.5 µM | remaining binding | 91%
C1=C/COCc2cc(ccc2OCCN2CCCC2)Nc2nccc(n2)-c2cccc(c2)COC/1 | binding |  |  | 0.1 µM | remaining binding | 100%
Cc1cc(O)c(-c2ccc([C@@H](C)CN(C)C)cc2)c2c1[nH]c(=O)c1sccc12 | enzyme activity | inhibitor |  | 0.1 µM | inhibition | -0.763%
CN1CCN(C(=O)c2ccc(NC(=O)Nc3ccc(N(C)c4ccnc(Nc5ccc(CS(C)(=O)=O)cc5)n4)cc3)cc2)CC1 | binding |  |  | 1 µM | remaining binding | 43%
N#Cc1ccc(NC(=O)Nc2ccccc2)cc1 | cell-free assay |  | competition with immobilised ligand | 25 µM | remaining binding | 78%
CO[C@@H]1[C@H](N(C)C(=O)c2ccccc2)C[C@H]2O[C@]1(C)n1c3ccccc3c3c4c(c5c6ccccc6n2c5c31)C(=O)NC4 | enzyme activity | inhibitor |  | 1 µM | inhibition | 95%
CC(C)S(=O)(=O)c1ccc2nccc(Nc3ccc4sc(C5CCCC5)nc4c3)c2c1 | enzyme activity | inhibitor |  | 1 µM | activity vs control | 120%
CC#CC(=O)N1CCC[C@H]1c1nc(-c2ccc(C(=O)Nc3ccccn3)cc2)c2c(N)nccn12 | enzyme activity | inhibitor |  | 1 µM | inhibition | 0%
COc1ccc2oc(-c3ccc4nc(N)oc4c3)c/c(=N\c3ccccc3NC(=O)CCN)c2c1 | binding |  |  | 1 µM | remaining binding | 104%
Cc1ccc(NC(=O)c2ccnc(C(F)(F)F)c2)cc1-c1cc(OCCO)nc(N2CCOCC2)c1 | binding |  |  | 1 µM | remaining binding | 97%
C#Cc1cnc(Nc2ccnc(CO)c2)nc1Nc1ccccc1S(C)(=O)=NC#N (centres unmarked) | cell-free assay |  |  | 1 µM | remaining signal | 42%
